Data as given in PMC4609290 (Molecular cell, 2015).

Experiments:
[1] = tested on: PABPC1 gene, U2OS cells; assay: ChIP of GFP at PABPC1; format: cell-based; conditions: % GFP signal/input, three experiments
Procedure, shortened: (§1)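 Direct ChIP at the PABPC1 gene used two primer positions along the gene in the U2OS AF10 complementation lines. GFP enrichment was expressed as % GFP signal/input. H3K79me2 signal was normalized to total H3 signal. SEM came from three experiments.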

[2] = tested on: H3(15-34) peptides; assay: Peptide pull-down and ITC of AF10PZP mutants; format: binding; conditions: pull-down and ITC assays
Procedure, shortened: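 Alanine substitutions were made at AF10PZP residues that contact H3T22, H3K23, H3A24, H3R26 and H3K27. GST-AF10PZP (pGEX-6P-1 construct) was used in pull-downs with biotinylated H3(15-34) peptides, and binding was also assessed by ITC.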

[3] = tested on: ML2 leukemia cells; assay: Proliferation of ML2 cells; format: cell-based; conditions: AF10-depleted ML2 cells; three independent experiments
Procedure, shortened: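 Growth curves were run on ML2 leukemia cells (MLL-AF6 fusion) carrying control or AF10-targeting sgRNA, either without reconstitution or reconstituted with wild-type AF10 or AF10L107A. SEM came from three independent experiments.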

[4] = tested on: chromatin (HeLa cells); assay: In situ fractionation, fluorescence microscopy; format: cell-based; conditions: detergent treatment prior to fixation, 30–60 cells, three independent fields, two biological replica
[5] = tested on: chromatin (U2OS cells); format: cell-based
Procedure, shortened: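 Lysates from U2OS cells expressing wild-type or mutant GFP-AF10 were biochemically separated into soluble and chromatin-enriched fractions, then Western blotted with the indicated antibodies. Whole cell extract controlled for total AF10 expression, and tubulin and H3 levels controlled for integrity of fractionation.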

[6] = tested on: H3K79me2 at the PABPC1 gene, U2OS cells; assay: ChIP of H3K79me2 at PABPC1; format: cell-based; conditions: AF10 deleted, normalized to total H3, three experiments
Procedure, shortened: as §1

effect of AF10PZP mutation on binding to H3 peptides [2]: abolishes H3 binding
B1: GFP-AF10L107A: AF10 mutant that abolishes H3 binding, involved in both K23 and K27 side-chain recognition (protein)
chain: MVSSDRPVSLEDEVSHSMKEMIGGCCVCSDERGWAENPLVYCDGHGCSVAVHQACYGIVQVPTGPWFCRKCESQERAARVRCELCPHKDGALKRTDNGGWAHVVCAAYIPEVQFANVSTMEPIVLQSVPHDRYNKTCYICDEQGRESKAATGACMTCNKHGCRQAFHVTCAQFAGLLCEEEGNGADNVQYCGYCKYHFSKLKKSKRGS
modifications: left off: GST, end not stated, kept
occupancy at the PABPC1 gene [1]: low relative to wild-type GFP-AF10
reversal of decreased proliferation [3]: but not with mutant AF10L107A
chromatin-association by in situ fractionation [4]: Decreased chromatin-association
AF10 enrichment at chromatin ([5]; tetracycline-inducible GFP-AF10): reduced in comparison to wild-type AF10
AF10 detected in the soluble fraction ([5]; versus wild-type AF10): more mutant being detected in the soluble fraction
reconstitution of H3K79me2 signal at PABPC1 [6]: but not upon induction of GFP-AF10L107A
